Data set [1] has as its system Liver microsomes. Kind of data set: Stability in human liver microsomes assessed as conversion of prodrug into pentamidine per mg protein. It counts as ADME, Microsome. Summed up:
(§1)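 Human or porcine liver/kidney subcellular fractions (microsomes, mitochondria, 9000g supernatant, cytosol); 0.3 mg protein with 1 mM prodrug in 100 mM potassium phosphate pH 6.3, preincubated 5 min at 37 °C aerobically, started with NADH (1 mM final); protein removed by centrifugation, supernatant analysed by HPLC; turnover as mean ± SD of two independent experiments measured twice.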

Data set [2] is described as follows: Stability in human liver mitochondria assessed as conversion of prodrug into pentamidine per mg protein. In kind it is ADME. The gist of the method: as §1
Data set [3] deals with Liver. Kind of data set: Stability in human liver 9000g supernatant assessed as conversion of prodrug into pentamidine per mg protein. In kind it is ADME, tissue-based. Summed up: as §1
Data set [4] can be described thus: Stability in human kidney microsomes assessed as conversion of prodrug into pentamidine per mg protein. It counts as ADME, Microsome. The gist of the method: as §1
Data set [5] in a line: Stability in human kidney mitochondria assessed as conversion of prodrug into pentamidine per mg protein. It counts as ADME. Summed up: as §1
For data set [6], the target named is T1, Mitochondrial amidoxime-reducing component 1 (Homo sapiens) (UniProt Q5VT66).
T1 sequence (whole entry): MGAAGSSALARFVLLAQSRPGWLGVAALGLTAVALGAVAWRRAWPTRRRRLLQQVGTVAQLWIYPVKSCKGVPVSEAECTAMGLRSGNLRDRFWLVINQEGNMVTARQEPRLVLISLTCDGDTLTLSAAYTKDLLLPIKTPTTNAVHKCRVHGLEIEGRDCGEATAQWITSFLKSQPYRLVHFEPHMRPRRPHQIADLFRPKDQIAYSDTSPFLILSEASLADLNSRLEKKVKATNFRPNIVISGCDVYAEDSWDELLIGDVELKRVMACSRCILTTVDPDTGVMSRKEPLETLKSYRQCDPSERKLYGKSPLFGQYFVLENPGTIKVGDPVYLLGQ
Description: Activation of prodrug into pentamidine per mg of recombinant hmARC1 in 20 mM MES buffer of pH 6.0 for 30 mins. The gist of the method:
(§2)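 Recombinant human mARC1 or mARC2 (76 pmol) incubated with 0.5 mM prodrug, 1 mM NADH, 2 U pig liver carboxylesterase, 76 pmol cytochrome b5 and 7.6 pmol NADH cytochrome b5 reductase in 20 mM MES pH 6.0; amidine formed quantified by HPLC; turnover rates as mean ± SD of three incubations.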

Data set [7] can be described thus: Activation of prodrug into pentamidine per mg of recombinant hmARC2 in 20 mM MES buffer of pH 6.0 for 30 mins. Summed up:
as §2

Data set [8] can be described thus: Stability of the compound at pH 2. To be noted: buffer. It counts as physicochemical. Summed up:
(§3)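 Chemical stability: prodrug at 100 µM in 100 mM potassium phosphate buffer pH 2.0, 6.3 or 7.4 at 37 °C; remaining prodrug and hydrolysis products followed by HPLC.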

The nature of data set [9]: Stability of the compound at pH 6.3. In kind it is physicochemical. To be noted: buffer. Summed up: as §3
Data set [10] in a line: Stability of the compound at pH 7.4. In kind it is physicochemical. To be noted: buffer. The gist of the method: as §3
A short description of data set [11]: Stability of the compound in presence of 0.5 U esterase/250 uL. In kind it is ADME. Conditions: isolated protein. Summed up:
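Prodrugs incubated with pig liver carboxylesterase (0.5 U/250 µL) in 100 mM potassium buffer pH 7.4; hydrolysis followed by HPLC.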

A short description of data set [12]: Stability in pig liver microsomes assessed as conversion of prodrug into pentamidine per mg protein. It counts as ADME, Sus scrofa, Microsome. Summed up: as §1
In general terms: Liver microsomes are vesicles of endoplasmic reticulum, rich in cytochrome P450 enzymes.

Data set [13] can be described thus: Stability in pig liver mitochondria assessed as conversion of prodrug into pentamidine per mg protein. In kind it is ADME, Sus scrofa. The gist of the method:
as §1

Data set [14] in a line: Stability in pig liver 9000g supernatant assessed as conversion of prodrug into pentamidine per mg protein. It counts as ADME, tissue-based, Sus scrofa. Summed up:
as §1

Data set [15] in a line: Stability in pig kidney mitochondria assessed as conversion of prodrug into pentamidine per mg protein. In kind it is ADME, Sus scrofa. The gist of the method: as §1
The nature of data set [16]: Stability in pig kidney microsomes assessed as conversion of prodrug into pentamidine per mg protein. It counts as ADME, Sus scrofa, Microsome. The gist of the method: as §1
Data set [17] is described as follows: Stability in pig kidney 9000g supernatant assessed as conversion of prodrug into pentamidine per mg protein. In kind it is ADME, tissue-based, Sus scrofa. Summed up: as §1
The nature of data set [18]: Stability in pig hepatocytes assessed as conversion of prodrug into benzamidoxime per mg protein. In kind it is ADME, cell-based, Sus scrofa, Hepatocyte.
The nature of data set [19]: Stability in pig hepatocytes assessed as conversion of prodrug into benzamidine per mg protein. In kind it is ADME, cell-based, Sus scrofa, Hepatocyte.
In data set [20] the target is T1, Mitochondrial amidoxime-reducing component 1 (Homo sapiens). Kind of data set: Activation of prodrug into benzamidine per mg of recombinant hmARC1 in 20 mM MES buffer of pH 6.0 for 30 mins. Summed up:
as §2

Data set [21] in a line: Activation of prodrug into benzamidine per mg of recombinant hmARC2 in 20 mM MES buffer of pH 6.0 for 30 mins. Summed up: as §2
The test system of data set [22] is Rattus norvegicus. Kind of data set: Tmax in Wistar rat assessed as benzamidine at 50 mg/kg, po. In kind it is ADME, organism-based. Details: dose 50 mg/kg, route oral. To be noted: in vivo. Summed up:
(§4)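 Male Wistar rats (initial weight 230 g) fitted with carotid artery and jugular vein cannulas, fasted 16 h; prodrug 50 mg/kg by oral gavage in 100 mM phosphate buffer pH 6.3 (n = 3); reference benzamidine 10 mg/kg iv in water for injection; blood at 30–480 min (oral) or 10–360 min (iv); plasma benzamidine by HPLC.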

The test system of data set [23] is Rattus norvegicus. Kind of data set: Cmax in Wistar rat assessed as benzamidine at 50 mg/kg, po. It counts as ADME, organism-based. Details: dose 50 mg/kg, route oral. To be noted: in vivo. The gist of the method: as §4
Data set [24] concerns Rattus norvegicus. Description: Half life in Wistar rat assessed as benzamidine at 50 mg/kg, po. Details: dose 50 mg/kg, route oral. It counts as ADME, organism-based. Conditions: in vivo. The gist of the method: as §4
Data set [25] concerns Rattus norvegicus. Kind of data set: Mean residence time in Wistar rat assessed as benzamidine at 50 mg/kg, po. It counts as ADME, organism-based. Details: dose 50 mg/kg, route oral. To be noted: in vivo. The gist of the method: as §4
The subject of data set [26] is Rattus norvegicus. Kind of data set: Volume of distribution in Wistar rat assessed as benzamidine at 50 mg/kg, po. It counts as ADME, organism-based. Details: dose 50 mg/kg, route oral. To be noted: in vivo. Summed up: as §4
Data set [27] relates to Rattus norvegicus. Kind of data set: Clearance in Wistar rat assessed as benzamidine at 50 mg/kg, po. It counts as ADME, organism-based. Details: dose 50 mg/kg, route oral. To be noted: in vivo. The gist of the method:
as §4

The test system of data set [28] is Rattus norvegicus. Description: Oral bioavailability in Wistar rat assessed as benzamidine at 50 mg/kg. It counts as ADME, organism-based. Conditions: in vivo. The gist of the method:
as §4

A short description of data set [29]: Stability of the compound assessed as conversion to benzamidoxime at pH 2. To be noted: buffer. It counts as physicochemical. Summed up:
as §3

Data set [30] in a line: Stability in pig liver microsomes assessed as conversion of prodrug into benzamidine per mg protein. It counts as ADME, Sus scrofa, Microsome. The gist of the method:
as §1

The nature of data set [31]: Stability in pig liver mitochondria assessed as conversion of prodrug into benzamidine per mg protein. In kind it is ADME, Sus scrofa. The gist of the method: as §1
The nature of data set [32]: Stability in pig liver cytosol assessed as conversion of prodrug into benzamidine per mg protein in potassium phosphate buffer of pH 6.3. It counts as ADME, tissue-based, Sus scrofa. Summed up:
as §1

The nature of data set [33]: Stability in pig liver 9000g supernatant assessed as conversion of prodrug into benzamidine per mg protein. In kind it is ADME, tissue-based, Sus scrofa. The gist of the method: as §1
The nature of data set [34]: Stability in pig kidney mitochondria assessed as conversion of prodrug into benzamidine per mg protein. In kind it is ADME, Sus scrofa. The gist of the method: as §1
Data set [35] in a line: Stability in pig kidney microsomes assessed as conversion of prodrug into benzamidine per mg protein. It counts as ADME, Sus scrofa, Microsome. The gist of the method:
as §1

Data set [36] in a line: Stability in pig kidney 9000g supernatant assessed as conversion of prodrug into benzamidine per mg protein. In kind it is ADME, tissue-based, Sus scrofa. Summed up:
as §1

Data set [37] has as its system Liver microsomes. Kind of data set: Stability in human liver microsomes assessed as conversion of prodrug into benzamidine per mg protein. In kind it is ADME, Microsome. The gist of the method: as §1
A short description of data set [38]: Stability in human liver mitochondria assessed as conversion of prodrug into benzamidine per mg protein. In kind it is ADME. Summed up:
as §1

Data set [39] has as its system Liver. Kind of data set: Stability in human liver 9000g supernatant assessed as conversion of prodrug into benzamidine per mg protein. It counts as ADME, tissue-based. The gist of the method: as §1
Data set [40] in a line: Stability in human kidney microsomes assessed as conversion of prodrug into benzamidine per mg protein. In kind it is ADME, Microsome. The gist of the method: as §1
Data set [41] can be described thus: Stability in human kidney mitochondria assessed as conversion of prodrug into benzamidine per mg protein. It counts as ADME. Summed up:
as §1

Results on 2 molecules are retold here after ChEMBL document CHEMBL1681763, “Synthesis and biological evaluation of L-valine-amidoximeesters as double prodrugs of amidines” (Bioorg Med Chem, 2011).

Molecules are shown by their SMILES.

For `CC(C)[C@H](N)C(=O)O/N=C(\N)c1ccc(OCCCCCOc2ccc(/C(N)=N/OC(=O)[C@@H](N)C(C)C)cc2)cc1`, the Stability in the data set with Liver microsomes [1] is 0.3 nmol/min/mg; in data set [2], 0.2 nmol/min; with Liver [3], 0.2 nmol/min/mg; in data set [4], 0.3 nmol/min/mg; in data set [5] it was 0.4 nmol/min/mg; in data set [6], 48.8 nmol/min. Moreover, the Stability is 10.9 nmol/min/mg in data set [7]; “Stable” in data set [8]; “Stable” in data set [9]; “Stable” in data set [10]; “Unstable” in data set [11]; 0.5 nmol/min/mg in data set [12]. Further, the Stability in [13] was determined as 1 nmol/min; in data set [14], 0.4 nmol/min/mg; in data set [15] it was 0.8 nmol/min/mg; in [16] it was 0.7 nmol/min/mg; in data set [17], 0.2 nmol/min/mg.

Regarding `CC(C)[C@H](N)C(=O)O/N=C(\N)c1ccccc1`, the Stability in [18] is 650 pmol/min; in data set [19], 175 pmol/min; in data set [20], 67.4 nmol/min/mg; in data set [21], 43.7 nmol/min; in [9], “Stable”; in data set [10] it was “Stable”. In addition, the Stability entry was “Unstable” in data set [29]; “Unstable” in data set [11]; 7 nmol/min/mg in data set [30]; 8.6 nmol/min/mg in data set [31]; 1.2 nmol/min in data set [32]; 3.4 nmol/min/mg in [33]. Further, the Stability in data set [34] worked out at 8.8 nmol/min/mg; in [35] it was 10.4 nmol/min/mg; in data set [36] it was 5.6 nmol/min; in the data set with Liver microsomes [37], 0.9 nmol/min/mg; in data set [38], 1.8 nmol/min/mg; in the data set on Liver [39] it was 0.2 nmol/min/mg. For the same molecule, the Stability was 1.3 nmol/min in [40] and 2 nmol/min/mg in data set [41]. The Tmax in the data set with Rattus norvegicus [22] came out at 0.833 h. In the data set with Rattus norvegicus [23], the Cmax came to 23.3 µM. In addition, the t1/2 in the data set on Rattus norvegicus [24] amounted to 2.922 h. Besides, the MRT in the data set with Rattus norvegicus [25] came to 4.323 h. The Vd in the data set with Rattus norvegicus [26] is 12.84 L/kg. Also, the CL in the data set on Rattus norvegicus [27] is 50 mL/min/kg. Also, the F in the data set with Rattus norvegicus [28] is listed as 87.7%.

As usually defined, the Tmax is the time from dosing to the highest level. Broadly, the Cmax is the peak of the concentration-time curve. In general, MRT refers to the average time that molecules of a dose stay in the body.
